Active and inactive are the calls of the source. The rule behind the calls is not given here.

For experiment [1], the target named is T1, Toll-like receptor 9 (Mus musculus) (UniProt Q9EQU3).
T1 sequence (whole entry): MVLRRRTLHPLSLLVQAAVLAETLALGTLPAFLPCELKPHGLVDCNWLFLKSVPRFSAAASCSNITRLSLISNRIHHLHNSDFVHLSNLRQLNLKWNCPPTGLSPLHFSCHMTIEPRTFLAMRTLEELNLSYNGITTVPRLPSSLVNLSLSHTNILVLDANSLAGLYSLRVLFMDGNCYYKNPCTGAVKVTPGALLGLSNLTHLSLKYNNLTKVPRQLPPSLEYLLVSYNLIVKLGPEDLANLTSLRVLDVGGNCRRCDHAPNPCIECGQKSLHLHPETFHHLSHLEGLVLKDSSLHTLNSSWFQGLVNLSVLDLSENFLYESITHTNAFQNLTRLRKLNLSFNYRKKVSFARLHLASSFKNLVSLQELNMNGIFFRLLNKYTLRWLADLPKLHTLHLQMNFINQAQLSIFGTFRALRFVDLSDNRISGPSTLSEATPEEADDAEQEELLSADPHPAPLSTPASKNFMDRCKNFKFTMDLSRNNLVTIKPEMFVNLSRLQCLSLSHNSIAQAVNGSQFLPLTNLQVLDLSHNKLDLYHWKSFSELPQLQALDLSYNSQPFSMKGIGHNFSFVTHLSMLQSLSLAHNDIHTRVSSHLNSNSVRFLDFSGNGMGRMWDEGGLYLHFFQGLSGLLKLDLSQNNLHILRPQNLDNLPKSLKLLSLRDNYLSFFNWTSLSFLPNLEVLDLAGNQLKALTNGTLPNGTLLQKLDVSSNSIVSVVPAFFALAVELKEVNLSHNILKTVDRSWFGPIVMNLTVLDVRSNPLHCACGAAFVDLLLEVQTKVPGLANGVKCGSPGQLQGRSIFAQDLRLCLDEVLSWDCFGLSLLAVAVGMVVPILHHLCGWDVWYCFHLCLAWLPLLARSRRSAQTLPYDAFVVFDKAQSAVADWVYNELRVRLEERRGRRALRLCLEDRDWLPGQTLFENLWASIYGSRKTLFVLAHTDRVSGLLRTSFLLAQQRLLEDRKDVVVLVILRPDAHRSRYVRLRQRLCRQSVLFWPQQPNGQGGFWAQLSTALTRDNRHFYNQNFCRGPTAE
Put plainly: Activation of mouse TLR9 expressed in HEK293 cells assessed as NF-kappaB level at 1 ug/mL after 18 hrs by reporter gene assay. It is filed as cell-based. A digest of the protocol: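 HEK293 cells stably expressing mouse TLR9 were transiently transfected with a SEAP reporter for 6 h, then stimulated with ODN at 0.1, 0.3 or 1 μg/mL for 18 h. Reporter expression is given as fold change in NF-κB activity over medium. Representative of two independent experiments.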

For experiment [2], the system named is Mus musculus. Put plainly: Immunostimulatory activity in C57BL/6 mouse assessed as inhibition of TLR7 agonist-induced KC production in serum at 5 mg/kg, sc administered 24 hrs prior to TLR7 agonist challenge measured after 2 hrs by Luminex multiplex assay. Particulars: C57BL/6, sc, route subcutaneous. It is filed as functional.
The test system of experiment [3] is Mus musculus. Kind of experiment: Immunostimulatory activity in C57BL/6 mouse assessed as induction of MCP1 level in serum at 2 mg/kg, sc after 2 hrs by Luminex multiplex assay. It is filed as functional, organism-based. On the set-up: dose 2 mg/kg. A digest of the protocol:
(§1)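 Female C57BL/6 mice, 5–6 weeks old, n = 3, received a single 2 mg/kg subcutaneous ODN injection in the right flank. Blood was taken by retro-orbital bleeding 2 h later. Naive mice served as baseline. Representative of three experiments.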

Experiment [4] deals with Splenocyte. Put plainly: Immunostimulatory activity in C57BL/6 mouse splenocytes assessed as induction of IL6 secretion at 2 to 10 ug/ml after 24 hrs by sandwich ELISA. It is filed as functional, cell-based. A digest of the protocol:
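C57BL/6 splenocytes (mice 5–8 weeks) at 5 × 10^6 cells/mL in RPMI complete medium. ODNs dissolved in PBS were added and the cells incubated at 37 °C for 24 h. Supernatant IL-12 or IL-6 was measured by sandwich ELISA. Runs were done two or three times, in duplicate per concentration.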

Experiment [5] has as its system Mus musculus. Kind of experiment: Immunostimulatory activity in C57BL/6 mouse assessed as induction of MIP-1alpha level in serum at 2 mg/kg, sc after 2 hrs by Luminex multiplex assay. On the set-up: dose 2 mg/kg. It is filed as functional, organism-based. A digest of the protocol:
as §1

The subject of experiment [6] is Mus musculus. Kind of experiment: Immunostimulatory activity in C57BL/6 mouse assessed as induction of IL12 level in serum at 2 mg/kg, sc after 2 hrs by sandwich ELISA. On the set-up: dose 2 mg/kg. It is filed as functional, organism-based. A digest of the protocol: as §1
The subject of experiment [7] is Mus musculus. Kind of experiment: Immunostimulatory activity in C57BL/6 mouse assessed as inhibition of LPS-induced KC production in serum at 10 mg/kg, sc administered 24 hrs prior to LPS challenge measured after 2 hrs by Luminex multiplex assay.
Experiment [8] has as its system Mus musculus. Put plainly: Immunostimulatory activity in C57BL/6 mouse assessed as induction of KC level in serum at 2 mg/kg, sc after 2 hrs by Luminex multiplex assay. It is filed as functional, organism-based. On the set-up: dose 2 mg/kg. A digest of the protocol:
as §1

A further experiment deals with J774. Put plainly: Activation of NF-kappaB in mouse J774 cells at 2.5 ug/ml after 1 hr by EMSA. It is filed as cell-based. A digest of the protocol:
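Murine J774 macrophages in DMEM with 10% FBS and antibiotics, plated at 5×10^6 cells/well. ODNs were given alone or together for 1 h. For inhibition, the agonist ODN at 0.5 μg/mL was co-incubated with the modified ODN at 2.5 μg/mL. Nuclear extracts were resolved by EMSA on native polyacrylamide gels and read by autoradiography.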

Experiment [9] relates to Splenocyte. Kind of experiment: Inhibition of 5'-CTATCTGACGTTCTCTGT-3'-induced IL6 secretion in C57BL/6 mouse splenocytes after 24 hrs by sandwich ELISA. It is filed as functional, cell-based. A digest of the protocol:
(§2)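 Splenocytes from 5–8-week C57BL/6 mice, 5 × 10^6 cells/mL in RPMI complete medium, were co-incubated with the TLR9 agonist ODN (1 µg/mL) plus test ODN at 1 or 4 µg/mL, or over a concentration series, at 37 °C for 24 h. Supernatant IL-12 or IL-6 was measured by sandwich ELISA. Runs were done in duplicate, with three independent experiments.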

Experiment [10] deals with Mus musculus. Kind of experiment: Immunostimulatory activity in C57BL/6 mouse assessed as inhibition of 5'-CTATCTGACGTTCTCTGT-3'-induced MIP1a production in serum at 5 mg/kg, sc administered 24 hrs prior to 5'-CTATCTGACGTTCTCTGT-3' challenge measured after 2 hrs by Luminex multiplex assay. It is filed as functional. Particulars: C57BL/6, sc, route subcutaneous.
In experiment [11] the test system is Splenocyte. Put plainly: Inhibition of 5'-CTATCTGACGTTCTCTGT-3'-induced IL12 secretion in C57BL/6 mouse splenocytes after 24 hrs by sandwich ELISA. It is filed as functional, cell-based. A digest of the protocol:
as §2

Experiment [12] concerns Mus musculus. Kind of experiment: Immunostimulatory activity in C57BL/6 mouse assessed as inhibition of 5'-CTATCTGACGTTCTCTGT-3'-induced IL12 production in serum at 2 mg/kg, sc administered 24 hrs prior to 5'-CTATCTGACGTTCTCTGT-3' challenge measured after 2 hrs by sandwich ELISA. Particulars: C57BL/6, sc, route subcutaneous. It is filed as functional. The procedure, abridged: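 C57BL/6 mice were pretreated sc in the right flank with 2, 5 or 10 mg/kg ODN. After 24 h, the TLR9 agonist ODN was given at 0.5 mg/kg sc in the left flank. Serum IL-12 was measured by ELISA 2 h later. Representative of two experiments.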

In experiment [13] the test system is Mus musculus. Put plainly: Immunostimulatory activity in C57BL/6 mouse assessed as induction of IL10 level in serum at 2 mg/kg, sc after 2 hrs by Luminex multiplex assay. On the set-up: dose 2 mg/kg. It is filed as functional, organism-based. The procedure, abridged: as §1

On to `COC1[C@H](n2cnc3c(=O)[nH]c(N)nc32)O[C@H](COP(=O)(S)O[C@H]2C[C@H](n3cc(C)c(N)nc3=O)O[C@@H]2COP(=O)(S)O[C@H]2C[C@H](n3cnc4c(N)ncnc43)O[C@@H]2COP(=O)(S)O[C@H]2C[C@H](n3cnc4c(=O)[nH]c(N)nc43)O[C@@H]2COP(=O)(S)O[C@H]2C[C@H](n3cc(C)c(=O)[nH]c3=O)O[C@@H]2COP(=O)(S)O[C@H]2C[C@H](n3ccc(N)nc3=O)O[C@@H]2COP(=O)(S)O[C@H]2C[C@H](n3cc(C)c(=O)[nH]c3=O)O[C@@H]2COP(=O)(S)O[C@H]2C[C@H](n3cnc4c(N)ncnc43)O[C@@H]2COP(=O)(S)O[C@H]2C[C@H](n3cc(C)c(=O)[nH]c3=O)O[C@@H]2COP(=O)(S)O[C@H]2C[C@H](n3ccc(N)nc3=O)O[C@@H]2CO)[C@H]1OP(=O)(S)OC[C@H]1O[C@@H](n2cc(C)c(=O)[nH]c2=O)C[C@@H]1OP(=O)(S)OC[C@H]1O[C@@H](n2cc(C)c(=O)[nH]c2=O)C[C@@H]1OP(=O)(S)OC[C@H]1O[C@@H](n2ccc(N)nc2=O)C[C@@H]1OP(=O)(S)OC[C@H]1O[C@@H](n2cc(C)c(=O)[nH]c2=O)C[C@@H]1OP(=O)(S)OC[C@H]1O[C@@H](n2ccc(N)nc2=O)C[C@@H]1OP(=O)(S)OC[C@H]1O[C@@H](n2cc(C)c(=O)[nH]c2=O)C[C@@H]1OP(=O)(S)OC[C@H]1O[C@@H](n2cnc3c(=O)[nH]c(N)nc32)C[C@@H]1OP(=O)(S)OC[C@H]1O[C@@H](n2cc(C)c(=O)[nH]c2=O)C[C@@H]1O` (some centres undefined), for which the result (in experiment [1]; in the experiment on Mus musculus [3]; in the experiment with Mus musculus [5]; in the experiment on Mus musculus [6]; with Mus musculus [7]; in the experiment on Mus musculus [8]) was inactive. Besides, the outcome in the experiment on J774 and with Mus musculus [13] was inactive. Also, the inhibition in vivo at 5 mg/kg with Mus musculus [2] and in the experiment on Mus musculus [10] was 50% each time. The outcome in the experiment with Splenocyte [4] was Active. The Activity entry in the experiment with Splenocyte [9] and with Splenocyte [11] was “Dose-dependent effect” throughout. The inhibition in vivo at 2 mg/kg in the experiment on Mus musculus [12] was 14%.

The values above are taken from ChEMBL document CHEMBL1152452, “Modifications incorporated in CpG motifs of oligodeoxynucleotides lead to antagonist activity of toll-like receptors 7 and 9” (2009).
